In ChEMBL document CHEMBL4808188, “Development of BET inhibitors as potential treatments for cancer: A search for structural diversity” (Bioorg Med Chem Lett, 2021):
Converted amounts (≈) assume the structure as drawn.

Assays:
[1] = molecular target: T1, Bromodomain-containing protein 4 (Homo sapiens, UniProt O60885); assay: Inhibition of BRD4 (unknown origin)
In short: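 BRD4 binding assay; IC50 in nM, reported as mean ± SEM.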

[2] = molecular target: T1, Bromodomain-containing protein 4; assay: Inhibition of BRD4 (unknown origin) assessed as reduction in c-Myc expression
In short: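 Functional c-Myc assay with MYC expression as the read-out; IC50 in nM, reported as mean ± SEM.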

[3] = Antiproliferative activity against Velcade-resistant human JJN-3R cells assessed as reduction in cell viability; type: functional, cell-based
In short: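 Multiple myeloma cell proliferation assay in the Velcade-resistant JJN3R line; IC50 taken from proliferation.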

[4] = Metabolic stability in human liver microsomes assessed as half life measured upto 120 mins; type: ADME, Microsome
[5] = Metabolic stability in rat liver microsomes assessed as half life measured upto 120 mins; type: ADME, Microsome
[6] = Metabolic stability in mouse liver microsomes assessed as half life measured upto 120 mins; type: ADME, Microsome
[7] = Metabolic stability in dog liver microsomes assessed as half life measured upto 120 mins; type: ADME, Canis lupus familiaris, Microsome; conditions: for half-life: liver microsomes
[8] = Metabolic stability in monkey liver microsomes assessed as half life measured upto 120 mins; type: ADME, Macaca mulatta, Microsome; conditions: rhesus monkey
[9] = Permeability of the compound at pH 7.4 by PAMPA; type: ADME; conditions: read-out: permeability
In short: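 PAMPA run at pH 7.4; permeability reported in nm/sec.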

[10] = Protein binding in human serum assessed as free fraction; type: ADME, cell-free
[11] = Solubility of the compound in phosphate buffer at pH 6.5; type: physicochemical
In short: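 Solubility measured in 50 mM phosphate buffer at pH 6.5; reported in µg/mL.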

[12] = AUC (0 to 24 hrs) in mouse at 3 mg/kg, po measured for 24 hrs; type: ADME, organism-based; parameters: route oral, time 24 hrs, dose 3 mg/kg; conditions: in vivo
[13] = Antitumor activity against human JJN-3R cells xenografted in mouse assessed as tumor growth inhibition at 1 mg/kg, po qd administered for 7 days beginning 8 days after tumor-cell implantation; type: functional; conditions: 168 h, time 7 day, read-out: TGI
In short: (§1)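 JJN3R multiple myeloma xenograft in mice. Oral dosing once daily for 7 days began 8 days after tumor-cell implantation, on established tumors. Read-out was % tumor growth inhibition, and the minimum efficacious dose was identified.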

[14] = Antitumor activity against human JJN-3R cells xenografted in po dosed mouse assessed as tumor growth inhibition administered qd for 7 days beginning 8 days after tumor-cell implantation; type: functional; conditions: 168 h, time 7 day, read-out: MED; in short: as §1
[15] = Antitumor activity against human JJN-3R cells xenografted in mouse assessed as tumor growth inhibition at 4 mg/kg, po qd administered for 7 days beginning 8 days after tumor-cell implantation; type: functional; conditions: 168 h, time 7 day, read-out: TGI; in short: as §1
[16] = Antitumor activity against human JJN-3R cells xenografted in mouse assessed as tumor growth inhibition at 2 mg/kg, po qd administered for 7 days beginning 8 days after tumor-cell implantation; type: functional; conditions: 168 h, time 7 day, read-out: TGI; in short: as §1

Row | Compound | IC50 [1] | IC50 [2] | half-life [4] | half-life [5] | half-life [6] | half-life [7] | half-life [8] | Papp [9] | fraction unbound [10] | solubility [11] | AUC(0-t) at 24 h [12] | t1/2 ([7]; microsomes, 2 h) | IC50 [3] | inhibition in vivo at 1 mg/kg [13] | minimal effective dose [14] | inhibition in vivo at 4 mg/kg [15] | inhibition in vivo at 2 mg/kg [16]
1 | Cc1nnn(C)c1-c1cnc2c3ccc(C(C)(C)O)cc3n(C(c3cnn[nH]3)C3CCOCC3)c2c1 (configuration not stated) | 27 nM | 210 nM | – | – | – | – | – | 12 ×10⁻⁶ cm/s | – | – | – | – | 710 nM | – | – | – | –
2 | Cc1cc([C@H](C2CCOCC2)n2c3cc(C(C)(C)O)ccc3c3ncc(-c4c(C)nnn4C)cc32)n(C)n1 | 2.3 nM | 7.1 nM | 83 min | 59 min | 50 min | 52 min | 36 min | 15 ×10⁻⁶ cm/s | – | – | – | – | 55 nM | – | – | – | –
3 | [2H]C([2H])([2H])c1nnn(C)c1-c1cnc2c3c(F)cc(C(C)(C)O)cc3n([C@H](c3cc(C)on3)C3CCOCC3)c2c1 | – | 2.8 nM | 120 min | 33 min | 17 min | 71 min | 34 min | 41 ×10⁻⁶ cm/s | – | – | – | – | 3.9 nM | – | – | – | –
4 | [2H]C([2H])([2H])c1nnn(C)c1-c1cnc2c3ccc(C(C)(C)O)cc3n([C@H](c3cc(C)on3)C3CCOCC3)c2c1 | 1.2 nM | 2.1 nM | 64 min | 33 min | 30 min | 75 min | 37 min | 26 ×10⁻⁶ cm/s | 0.14 | – | – | – | 9.9 nM | – | – | – | –
5 | Cc1cc([C@H](C2CCOCC2)n2c3cc(C(C)(C)O)ccc3c3ncc(-c4c(C)nnn4C)cc32)no1 | 1.6 nM | 2.8 nM | 61 min | 26 min | 10 min | 38 min | 16 min | 35 ×10⁻⁶ cm/s | – | – | – | – | 11 nM | – | – | – | –
6 | [2H]C([2H])([2H])c1nnn(C)c1-c1cnc2c3ccc(C(C)(C)O)c(F)c3n([C@H](c3cc(C)on3)C3CCOCC3)c2c1 | 2 nM | 3.9 nM | 79 min | 30 min | 30 min | 52 min | 23 min | 80 ×10⁻⁶ cm/s | 0.16 | 120 µg/mL (≈ 230 µM) | 8.7 µM·h | – | 13 nM | – | 4 mg/kg | 71% | –
7 | [2H]C([2H])([2H])c1nnn(C)c1-c1cnc2c3cc(F)c(C(C)(C)O)cc3n([C@H](c3cc(C)on3)C3CCOCC3)c2c1 | 1.4 nM | 2.2 nM | 54 min | 3 min | 26 min | 33 min | 21 min | 69 ×10⁻⁶ cm/s | – | – | – | – | 14 nM | – | – | – | –

These reach a lower IC50 [2]. Values come first.

Row | IC50 [1] | IC50 [2] | half-life [4] | half-life [5] | half-life [6] | half-life [7] | half-life [8] | Papp [9] | fraction unbound [10] | solubility [11] | AUC(0-t) at 24 h [12] | t1/2 ([7]; microsomes, 2 h) | Compound | IC50 [3] | inhibition in vivo at 1 mg/kg [13] | minimal effective dose [14] | inhibition in vivo at 4 mg/kg [15] | inhibition in vivo at 2 mg/kg [16]
8 | 0.9 nM | 1 nM | 79 min | 48 min | 24 min | 36 min | 22 min | 27 ×10⁻⁶ cm/s | 0.04 | – | – | – | [2H]C([2H])([2H])c1nnn(C)c1-c1cnc2c3ccc(C(C)(C)O)cc3n([C@H](c3ncccc3F)C3CCOCC3)c2c1 | 3.6 nM | – | – | – | –
9 | 0.6 nM | 0.9 nM | 75 min | 47 min | 16 min | 37 min | 22 min | 42 ×10⁻⁶ cm/s | 0.06 | 91 µg/mL (≈ 170 µM) | 10.9 µM·h | – | [2H]C([2H])([2H])c1nnn(C)c1-c1cnc2c3ccc(C(C)(C)O)c(F)c3n([C@H](c3ncccc3F)C3CCOCC3)c2c1 | 1.7 nM | 91% | 1 mg/kg | – | –
10 | 0.9 nM | 2 nM | 52 min | 46 min | 41 min | – | 19 min | 69 ×10⁻⁶ cm/s | 0.01 | 4 µg/mL (≈ 7.74 µM) | 12.6 µM·h | 32 min | [2H]C([2H])([2H])c1nnn(C)c1-c1cnc2c3cc(F)c(C(C)(C)O)cc3n([C@H](c3ccccc3)C3CCOCC3)c2c1 | 6 nM | – | – | 78% | 77%
11 | 1 nM | 1.2 nM | 55 min | 62 min | 35 min | 61 min | 37 min | 61 ×10⁻⁶ cm/s | 0.06 | – | – | – | [2H]C([2H])([2H])c1nnn(C)c1-c1cnc2c3ccc(C(C)(C)O)cc3n([C@H](c3ccc(Cl)cn3)C3CCOCC3)c2c1 | 4.8 nM | – | – | 76% | –
